Laboratory results taken from ChEMBL document CHEMBL1914446, “Pharmacophore identification, virtual screening and biological evaluation of prenylated flavonoids derivatives as PKB/Akt1 inhibitors” (Eur J Med Chem, 2011).
Calls of active or inactive are those of the source. The calls are words filed in the database; no cut-off is given here.

What was measured:
[1] = biological target: T1, RAC-alpha serine/threonine-protein kinase (Homo sapiens, UniProt P31749); assay: Inhibition of GST-tagged PKB/Akt1 incubated for 5 mins before eNOS substrate and ATP addition measured after 30 mins by kinase assay
[2] = test system: OVCAR-8; assay: Decrease in GSK3-beta protein level in human OVCAR8 cells at 20 uM by Western blot analysis; type: functional, cell-based
Summary of the method: (§1)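 OVCAR-8 cells treated, harvested, washed in ice-cold PBS and lysed in immunoprecipitation buffer with NaF, β-glycerophosphate, detergents and PMSF. Debris pelleted at 13,000 rpm for 30 min at 4 °C; protein measured by Bradford. Immunoblots probed for phospho-Akt Ser-473, phospho- and total GSK3, with GAPDH.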

[3] = test system: OVCAR-8; assay: Antiproliferative activity against human OVCAR8 after 72 hrs by MTT assay; type: functional, cell-based; conditions: OVCAR-8, 72 h
Summary of the method: (§2)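 MTT read-out: cells seeded at 4000 per well, attached overnight, exposed to compound over 1.0–100.0 µM for 72 h. MTT solution (5.0 mg/ml) added for a further 4 h at 37 °C, formazan dissolved in DMSO, absorbance at 570 nm. Triplicate wells in three independent experiments; IC50 from dose–effect analysis.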

[4] = test system: OVCAR-8; assay: Induction of apoptosis in human OVCAR8 cells assessed as apoptotic cells at 20 uM after 72 hrs by Annexin V-FITC/propidium iodide staining-based FACS analysis; type: functional
Summary of the method: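 OVCAR-8 cells (5 × 10^4 cells/ml) cultured in flasks and treated with vehicle or compound. After treatment, cells harvested and washed twice in ice-cold PBS, then stained with Annexin V-FITC/propidium iodide and analysed by flow cytometry.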

[5] = test system: OVCAR-8; assay: Down regulation of PKB/Akt phosphorylation at Ser-473 in human OVCAR8 cells at 20 uM by Western blot analysis; type: functional, cell-based; summary of the method: as §1
[6] = test system: PC-3; assay: Antiproliferative activity against human PC3 after 72 hrs by MTT assay; type: functional, cell-based; conditions: PC-3, 72 h; summary of the method: as §2
[7] = test system: HL-60; assay: Antiproliferative activity against human HL60 after 72 hrs by MTT assay; type: functional, cell-based; conditions: HL-60, 72 h; summary of the method: as §2
[8] = test system: OVCAR-8; assay: Inhibition of PKB/Akt in human OVCAR8 cells assessed as decrease of GSK3-beta phosphorylation at 20 uM after Western blot analysis; type: cell-based; summary of the method: as §1
[9] = biological target: T1, RAC-alpha serine/threonine-protein kinase; assay: Inhibition of GST-tagged PKB/Akt1 incubated for 5 mins before eNOS substrate and ATP addition at > 50 uM measured after 30 mins by kinase assay
Summary of the method: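 HTScan PKB/Akt1 kit: active recombinant GST-Akt1 (4 ng) in kinase buffer (Tris-HCl pH 7.5, MgCl2, β-glycerophosphate, Na3VO4, DTT) preincubated with compound or DMSO vehicle 5 min at room temperature. ATP/substrate cocktail with eNOS substrate added. Reaction stopped with 50 mM EDTA (pH 8.0); activity read per kit instructions. H-89 as positive control.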

T1 sequence (P31749 whole entry): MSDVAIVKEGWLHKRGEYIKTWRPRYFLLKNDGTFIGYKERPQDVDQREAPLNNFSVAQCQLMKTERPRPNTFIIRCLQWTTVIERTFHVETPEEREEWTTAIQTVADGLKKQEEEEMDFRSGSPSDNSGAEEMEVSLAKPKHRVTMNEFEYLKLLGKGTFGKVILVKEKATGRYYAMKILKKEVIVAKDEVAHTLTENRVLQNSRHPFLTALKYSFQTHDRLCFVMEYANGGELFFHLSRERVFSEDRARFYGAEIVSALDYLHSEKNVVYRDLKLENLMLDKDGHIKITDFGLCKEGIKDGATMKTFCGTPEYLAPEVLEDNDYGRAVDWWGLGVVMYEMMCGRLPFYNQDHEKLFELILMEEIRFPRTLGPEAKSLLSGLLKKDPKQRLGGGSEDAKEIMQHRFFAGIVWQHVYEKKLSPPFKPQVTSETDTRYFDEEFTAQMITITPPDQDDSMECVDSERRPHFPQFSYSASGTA

CC(C)=CCc1c(O)cc2oc(-c3ccc(O)cc3O)cc(=O)c2c1O
IC50 ([1]; read-out: IC50): 54.5 µM

CC(C)=CCc1c(O)cc(O)c2c(=O)cc(-c3ccc(O)c(O)c3)oc12
IC50 ([1]; read-out: IC50): 3.9 µM
Activity [2]: inactive
IC50 [3]: 16.6 µM
Activity [4]: 49.11%
Activity [5]: Active
IC50 [6]: 18.6 µM
IC50 [7]: 3310 nM
inhibition [8]: Active

CC(C)=CCc1c(O)cc2oc(-c3ccc(O)c(O)c3)cc(=O)c2c1O
IC50 ([1]; read-out: IC50): 5.4 µM
Activity [2]: inactive
IC50 [3]: 23.8 µM
Activity [4]: 40.19%
Activity [5]: Active
IC50 [6]: 14.6 µM
IC50 [7]: 2500 nM
inhibition [8]: Active

CC(C)=CCc1c(O)cc(O)c(C(=O)/C=C/c2ccc(O)cc2)c1O [DEMETHYLXANTHOHUMOL]
IC50 ([1]; read-out: IC50): 144 µM

CC(=O)Nc1cccc(-n2nnc(SCC(=O)NCc3cccs3)n2)c1
IC50 ([1]; read-out: IC50): > 50 µM
inhibition [9]: 19.6%

CC(C)=CCc1cc2c(=O)cc(-c3ccc(O)cc3O)oc2cc1O
IC50 [1]: Not Active

Cc1ccc(S(=O)(=O)OC[C@H]2O[C@@H](n3cnc4c(=O)[nH]c(NC(=O)C(C)C)nc43)C[C@H]2O)cc1
IC50 [1]: Not Active

O=c1cc(CSc2nnc(O)n2C2Cc3ccccc3C2)c2ccc(O)cc2o1
IC50 [1]: Not Active

CC(C)=CCc1cc(C(=O)/C=C/c2cccc(O)c2)c(O)cc1O
IC50 ([1]; read-out: IC50): 85.9 µM
